Measurements taken from ChEMBL document CHEMBL4354800, “Amphiphilic nebramine-based hybrids Rescue legacy antibiotics from intrinsic resistance in multidrug-resistant Gram-negative bacilli” (Eur J Med Chem, 2019).

Experiments:
Type in all cases: functional
[1] = tested on: Pseudomonas aeruginosa; test: Potentiation of rifampicin-induced antibacterial activity against wild type Pseudomonas aeruginosa PAO1 assessed as fold reduction in rifampicin MIC at 7.5 uM incubated for 18 hrs by broth microdilution method
In short: (§1)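 CLSI broth microdilution. Overnight cultures were set to 0.5 McFarland in saline, diluted 1:50 in Mueller-Hinton broth to a final 5 × 10^5 CFU/mL, and incubated 18 h at 37 °C against 2-fold antibiotic dilutions. A fixed adjuvant level was present throughout. MIC = lowest concentration with no visible turbidity, confirmed at 590 nm. Potentiation = fold drop in antibiotic MIC versus antibiotic alone.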

[2] = tested on: Pseudomonas aeruginosa; test: Potentiation of rifampicin-induced antimicrobial activity against MDR/XDR Pseudomonas aeruginosa isolate 101243 devoid of GyrA Thr83Ile mutant assessed as rifampicin MIC50 incubated for 18 hrs by broth microdilution method (reference value: 8 microg/ml); conditions: isolate 101243, 18 h
[3] = tested on: Pseudomonas aeruginosa; test: Potentiation of rifampicin-induced antimicrobial activity against MDR/XDR Pseudomonas aeruginosa isolate 101243 devoid of GyrA Thr83Ile mutant assessed as rifampicin MIC80 incubated for 18 hrs by broth microdilution method (reference value: 16 microg/ml); conditions: isolate 101243, 18 h
[4] = tested on: Pseudomonas aeruginosa; test: Potentiation of rifampicin-induced antibacterial activity against MDR/XDR Pseudomonas aeruginosa isolate 100036 harboring GyrA T83I mutant assessed as fold reduction in rifampicin MIC at 7.5 uM incubated for 18 hrs by broth microdilution method; in short: as §1
[5] = tested on: Pseudomonas aeruginosa; test: Potentiation of minocycline-induced antimicrobial activity against MDR/XDR Pseudomonas aeruginosa isolate PA259-96918 harboring GyrA Thr83Ile mutant assessed as minocycline MIC80 incubated for 18 hrs by broth microdilution method (reference value: 32 microg/ml); conditions: isolate PA259-96918, 18 h
[6] = tested on: Pseudomonas aeruginosa; test: Potentiation of rifampicin-induced antibacterial activity against MDR/XDR Pseudomonas aeruginosa isolate PA262-101856 harboring GyrA T83I mutant assessed as fold reduction in rifampicin MIC at 7.5 uM incubated for 18 hrs by broth microdilution method; in short: as §1
[7] = tested on: Acinetobacter baumannii; test: Antimicrobial activity against multidrug-resistant Acinetobacter baumannii AB027 incubated for 18 hrs by broth dilution method; conditions: AB027, 18 h
In short: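 Broth microdilution per CLSI: overnight cultures set to 0.5 McFarland in saline, diluted 1:50 in Mueller-Hinton broth to a final 5 × 10^5 CFU/mL, added to 2-fold serial dilutions, incubated 18 h at 37 °C; MIC is the lowest concentration without visible turbidity, confirmed at 590 nm.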

[8] = tested on: Acinetobacter baumannii; test: Synergistic antibacterial activity against multidrug-resistant Acinetobacter baumannii 110193 assessed as fractional inhibitory concentration index in presence of rifampicin incubated for 18 hrs by broth dilution method
[9] = tested on: Pseudomonas aeruginosa; test: Synergistic antibacterial activity against MDR/XDR Pseudomonas aeruginosa isolate PA264-104354 harboring GyrA T83I mutant assessed as fractional inhibitory concentration index in presence of ciprofloxacin incubated for 18 hrs by broth microdilution method
In short: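 Checkerboard synergy assay. Antibiotic and adjuvant in twofold dilutions in Mueller-Hinton broth. Inoculum 5 × 10^5 CFU/mL from a 0.5 McFarland suspension, 18 h at 37 °C, MIC read by turbidity and confirmed at 590 nm. FIC = MIC in combination / MIC alone for each agent, FICI = sum. Interpreted as ≤0.5 synergy, 0.5–4 no interaction, >4 antagonism.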

[10] = tested on: Pseudomonas aeruginosa; test: Potentiation of rifampicin-induced antibacterial activity against MDR/XDR Pseudomonas aeruginosa isolate 101885 harboring GyrA T83I mutant assessed as fold reduction in rifampicin MIC at 7.5 uM incubated for 18 hrs by broth microdilution method; in short: as §1
[11] = tested on: Pseudomonas aeruginosa; test: Potentiation of rifampicin-induced antimicrobial activity against MDR/XDR Pseudomonas aeruginosa isolate PA262-101856 harboring GyrA Thr83Ile mutant assessed as rifampicin MIC50 incubated for 18 hrs by broth microdilution method (reference value: 8 microg/ml); conditions: isolate PA262-101856, 18 h
[12] = tested on: Pseudomonas aeruginosa; test: Potentiation of moxifloxacin-induced antibacterial activity against MDR/XDR Pseudomonas aeruginosa isolate 101243 devoid of GyrA T83I mutant assessed as fold reduction in moxifloxacin MIC at 7.5 uM incubated for 18 hrs by broth microdilution method; in short: as §1
[13] = tested on: Pseudomonas aeruginosa; test: Potentiation of rifampicin-induced antibacterial activity against MDR/XDR Pseudomonas aeruginosa isolate PA259-96918 harboring GyrA T83I mutant assessed as fold reduction in rifampicin MIC at 9 uM incubated for 18 hrs by broth microdilution method; in short: as §1
[14] = tested on: Acinetobacter baumannii; test: Synergistic antibacterial activity against multidrug-resistant Acinetobacter baumannii ATCC 17978 assessed as fractional inhibitory concentration index in presence of minocycline incubated for 18 hrs by broth dilution method
[15] = tested on: Escherichia coli; test: Synergistic antibacterial activity against Escherichia coli 94474 assessed as fractional inhibitory concentration index in presence of rifampicin incubated for 18 hrs by broth dilution method
In short: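 Checkerboard titration of the adjuvant against the antibiotic, run under the CLSI microdilution conditions (MHB, 5 × 10^5 CFU/mL, 18 h, 37 °C). Each agent's FIC is its MIC in combination divided by its MIC alone; FICI is the sum of the two FICs. FICI ≤0.5 was read as synergy, >0.5–4.0 as no interaction, and >4.0 as antagonism.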

[16] = tested on: Escherichia coli; test: Potentiation of minocycline-induced antibacterial activity against Escherichia coli 94474 assessed as fold reduction in minocycline MIC at 4.1 uM incubated for 18 hrs by broth dilution method
In short: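 Antibiotic MIC determined by CLSI broth microdilution (MHB, 5 × 10^5 CFU/mL, 18 h, 37 °C), once alone and once with a fixed concentration of the adjuvant. Potentiation is the ratio of the antibiotic MIC alone to its MIC in the presence of the adjuvant.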

[17] = tested on: Pseudomonas aeruginosa; test: Antimicrobial activity against XDR Pseudomonas aeruginosa PA264 infected in Galleria mellonella larvae assessed as survival rate at 100 mg/kg administered 2 hrs post-inoculation measured after 18 hrs relative to control
In short: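 G. mellonella larvae were injected with ~5 CFU of P. aeruginosa PA264 (10 µL of 5 × 10^2 CFU/mL in PBS) and held 2 h at 37 °C. A single 10 µL injection followed: monotherapy or rifampicin + compound (25+25, 50+50 or 75+75 mg/kg), with PBS as control. Larvae kept at 37 °C were scored every 6 h to 24 h; dead = no response to touch. n = 30 (two runs of 15); Kaplan-Meier.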

[18] = tested on: Pseudomonas aeruginosa; test: Potentiation of rifampicin-induced bactericidal activity in MDR/XDR Pseudomonas aeruginosa isolate PA259-96918 harboring GyrA T83I mutant assessed as complete eradication of bacteria at 4 ug/ml incubated for 4 hrs in presence of 1 to 4 ug/ml rifampicin by time kill curve assay
In short: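 Time-kill assay against XDR P. aeruginosa PA259. Overnight culture adjusted to 0.5 McFarland in saline, diluted 1:50 in LB. Incubated at 37 °C for 24 h with rifampicin and adjuvant, alone or combined at various concentrations. Aliquots taken at intervals, serially diluted in PBS and plated on LB agar. Colonies counted after 20 h at 37 °C. Untreated cells as control.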

[19] = tested on: Acinetobacter baumannii; test: Potentiation of minocycline-induced antibacterial activity against […] Acinetobacter baumannii ATCC 17978 assessed as fold reduction in minocycline MIC at 4.1 uM incubated for 18 hrs by broth dilution method; in short: as §1

With `COc1c(N2C[C@@H]3CCCN(CCCCCCCCCCCCO[C@@H]4[C@@H](O)[C@H](N)C[C@H](N)[C@H]4O[C@H]4O[C@H](CN)[C@@H](O)C[C@H]4N)[C@@H]3C2)c(F)cc2c(=O)c(C(=O)O)cn(C3CC3)c12.Cl.Cl.Cl.Cl.Cl` the “fold change (FC)” value [1] was “>=256”, the MIC50 [2] was 0.06 µg/mL and the MIC80 [3] was 0.13 µg/mL. For the same compound, the “fold change (FC)” value [4] was 256, the MIC80 [5] was 1 µg/mL and the “fold change (FC)” value [6] was 512. For the same compound, the MIC [7] was greater than 256 µg/mL, the “fractional inhibitory concentration index (FICI)” value [8] was 0.031 - 0.047 and the “fractional inhibitory concentration index (FICI)” value [9] was 0.16. For the same compound, the “fold change (FC)” value [10] was 128, the MIC50 [11] was 0.06 µg/mL and the “fold change (FC)” value [12] was 32.

With `Cl.Cl.Cl.Cl.Cl.Cl.NC[C@H]1O[C@H](O[C@H]2[C@H](OCCCCCCCCCCN3CCN(Cc4cccc5ccccc45)CC3)[C@@H](O)[C@H](N)C[C@@H]2N)[C@H](N)C[C@@H]1O` the “fold change (FC)” value [13] was “>=256”.

For `Cl.Cl.Cl.Cl.Cl.NC[C@H]1O[C@H](O[C@H]2[C@H](OCCCCCCCCCCCCN3CCN(c4cc5c(cc4F)c(=O)c(C(=O)O)cn5C4CC4)CC3)[C@@H](O)[C@H](N)C[C@@H]2N)[C@H](N)C[C@@H]1O`, the “fractional inhibitory concentration index (FICI)” value [14] was 0.52, the “fractional inhibitory concentration index (FICI)” value [15] was 0.004 - 0.035 and the “fold change (FC)” value [16] was 16. The survival at 100 mg/kg [17] was 0%, the Activity [18] was 100% and the “fold change (FC)” value [19] was 2.
